According to ChEMBL document CHEMBL3091335, “Design and synthesis of potent and selective P2X₃ receptor antagonists derived from PPADS as potential pain modulators” (Eur J Med Chem, 2013):
Active and inactive are the calls of the source. No cut-off for these calls is given here.

Key:
Assay type in all cases: cell-based
[1] = target: T1, P2X purinoceptor 1 (Mus musculus) (UniProt P51576); experiment: Antagonist activity at recombinant mouse P2X1 receptor expressed in Xenopus oocytes assessed as inhibition of ATP-induced ion current at 10 uM preincubated for 20 mins followed by ATP addition by two-electrode voltage clamp assay relative to control
T1 sequence (whole entry): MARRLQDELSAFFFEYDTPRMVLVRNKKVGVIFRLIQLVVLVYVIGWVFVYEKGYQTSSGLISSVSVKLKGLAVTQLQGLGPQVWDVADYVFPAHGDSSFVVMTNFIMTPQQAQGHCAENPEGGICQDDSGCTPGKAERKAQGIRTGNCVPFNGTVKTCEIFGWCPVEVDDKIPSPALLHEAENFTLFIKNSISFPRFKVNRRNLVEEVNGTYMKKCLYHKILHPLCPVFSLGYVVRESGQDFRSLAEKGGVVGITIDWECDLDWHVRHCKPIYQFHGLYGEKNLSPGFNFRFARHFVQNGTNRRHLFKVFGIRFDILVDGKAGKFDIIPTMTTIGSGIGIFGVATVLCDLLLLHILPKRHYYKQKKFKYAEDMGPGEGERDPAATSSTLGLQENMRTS
Summary of the method: (§1)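 Defolliculated Xenopus oocytes were injected with mP2X1 or hP2X3 cRNA (40 nL), held 24 h at 18 °C in Barth's solution, then stored at 4 °C for up to 12 days. Two-electrode voltage clamp was run at Vh −70 mV in HEPES/BaCl2 buffer at pH 7.5. ATP was superfused for 60–120 s with 20 min washout. Currents were normalized to the ATP response, giving % inhibition or IC50 from inhibition curves; mean ± SEM, n≥3.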

[2] = target: T2, P2X purinoceptor 7 (Homo sapiens) (UniProt Q99572); experiment: Antagonist activity at human P2X7 receptor expressed in HEK293 cells assessed as inhibition of BzATP-induced accumulation of ethidium+ at 10 uM after 120 mins by fluorescence assay relative to control
T2 sequence (whole entry): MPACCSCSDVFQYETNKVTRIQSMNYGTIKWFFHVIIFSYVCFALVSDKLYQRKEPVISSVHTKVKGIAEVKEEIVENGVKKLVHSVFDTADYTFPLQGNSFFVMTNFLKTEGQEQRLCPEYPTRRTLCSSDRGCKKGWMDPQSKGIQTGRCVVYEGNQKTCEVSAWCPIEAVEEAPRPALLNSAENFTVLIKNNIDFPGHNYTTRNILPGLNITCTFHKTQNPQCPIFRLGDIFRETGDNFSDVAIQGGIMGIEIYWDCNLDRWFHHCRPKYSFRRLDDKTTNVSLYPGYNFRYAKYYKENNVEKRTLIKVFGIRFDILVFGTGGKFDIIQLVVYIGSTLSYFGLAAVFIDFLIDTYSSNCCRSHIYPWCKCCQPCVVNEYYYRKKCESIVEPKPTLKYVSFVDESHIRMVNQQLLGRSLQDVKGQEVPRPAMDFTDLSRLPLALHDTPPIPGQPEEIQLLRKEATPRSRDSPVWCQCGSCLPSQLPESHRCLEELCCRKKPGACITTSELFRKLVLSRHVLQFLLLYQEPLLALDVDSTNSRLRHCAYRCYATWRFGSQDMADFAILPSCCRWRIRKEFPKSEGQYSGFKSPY
Summary of the method: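 HEK293 cells expressing hP2X7 were grown in DMEM with 10% FBS at 37 °C under 5% CO2, harvested with trypsin/EDTA and resuspended at 2.5 × 10⁶ cells/mL in KCl/glucose/EDTA/HEPES buffer (pH 7.4) with ethidium bromide. Cells were plated at 2 × 10⁵ cells/well with BzATP and incubated at 37 °C for 120 min. Fluorescence was read at ex 530/em 590 nm; mean ± SEM, n≥3.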

[3] = target: T3, P2X purinoceptor 3 (Homo sapiens, UniProt P56373); experiment: Antagonist activity at recombinant human P2X3 receptor expressed in Xenopus oocytes assessed as inhibition of ATP-induced ion current preincubated for 20 mins followed by ATP addition by two-electrode voltage clamp assay; summary of the method: as §1
T3 sequence (P56373 whole entry): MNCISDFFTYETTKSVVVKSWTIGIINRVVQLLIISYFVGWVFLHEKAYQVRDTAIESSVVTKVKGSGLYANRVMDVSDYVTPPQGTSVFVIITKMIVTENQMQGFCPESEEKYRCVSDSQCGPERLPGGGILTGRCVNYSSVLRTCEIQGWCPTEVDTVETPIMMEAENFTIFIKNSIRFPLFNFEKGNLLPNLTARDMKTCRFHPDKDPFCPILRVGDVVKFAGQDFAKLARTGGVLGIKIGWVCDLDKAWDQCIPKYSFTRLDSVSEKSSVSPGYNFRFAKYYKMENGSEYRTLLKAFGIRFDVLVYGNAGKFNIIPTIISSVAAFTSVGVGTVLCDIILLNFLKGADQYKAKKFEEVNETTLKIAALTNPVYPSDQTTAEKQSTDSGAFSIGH

[4] = target: T4, P2X purinoceptor 3 (Homo sapiens) (UniProt P56373); experiment: Antagonist activity at recombinant human P2X3 receptor expressed in Xenopus oocytes assessed as inhibition of ATP-induced ion current at 10 uM preincubated for 20 mins followed by ATP addition by two-electrode voltage clamp assay relative to control; summary of the method: as §1
T4 sequence (whole entry): T3 sequence (P56373 whole entry)

Structure (SMILES)	inhibition [1] [%]	inhibition [2]	IC50 [3] [nM]	inhibition [4]
Cc1nc(Cc2cccc(Oc3ccccc3)c2)c(CCC(=O)O)c(C=O)c1O	23	10.2%	366	–
Cc1nc(Cc2cccc3ccccc23)c(C(=O)O)c(C(=O)O)c1O	48.7	inactive	1250	–
CC(=O)c1c(O)c(C)nc(Cc2ccccc2)c1C(=O)O	44.2	inactive	–	18.3%
COc1ccccc1CCc1nc(C)c(O)c(C(=O)O)c1C(=O)O	49.8	inactive	–	34.5%
Cc1nc(-c2cccc(Oc3ccccc3)c2)c(C(=O)O)c(C(=O)O)c1O	49.7	inactive	3300	–
Cc1nc(COCc2ccccc2)c(C(=O)O)c(C(=O)O)c1O	–	inactive	–	23.1%
COc1cccc(CCc2nc(C)c(O)c(C(=O)O)c2C(=O)O)c1	52.4	inactive	–	45.5%
Cc1nc(NC(=O)c2ccccc2)c(C(=O)O)c(C(=O)O)c1O	–	inactive	723	–
COc1ccccc1CCc1nc(C)c(O)c(C(C)=O)c1C(=O)O	11.4	inactive	–	6.3%
Cc1nc(Cc2ccc(Oc3ccccc3)cc2)c(C(=O)O)c(C(=O)O)c1O	40	inactive	1050	–
COc1cccc(CCc2nc(C)c(O)c(C(C)=O)c2C(=O)O)c1	29.9	inactive	–	15.8%
Cc1nc(Cc2ccccc2)c(C(=O)O)c(C(=O)O)c1O	54.2	inactive	–	31.4%
Cc1nc(Cc2cccc(Oc3ccccc3)c2)c(/C=C/C(=O)O)c(C(=O)O)c1O	33.7	inactive	377	–
CC(=O)c1c(O)c(C)nc(/C=C/c2ccccc2)c1C(=O)O	52.4	inactive	–	27.4%
Cc1cc(C(=O)O)c(C(=O)O)c(NC(=O)c2ccccc2)n1	–	inactive	–	inactive
Cc1nc(Cc2cccc3ccccc23)c(CCC(=O)O)c(C=O)c1O	–	43.4%	636	–
Cc1nc(Cc2cccc(Oc3ccccc3)c2)c(CCC(=O)O)c(C(=O)O)c1O	31.7	inactive	638	–
Cc1nc(CC(c2ccccc2)c2ccccc2)c(C(=O)O)c(C(=O)O)c1O	42	inactive	824	–
Cc1nc(Cc2cccc3ccccc23)c(/C=C/C(=O)O)c(C=O)c1O	22	48.4%	145	–
Cc1nc(Cc2cccc(Oc3ccccc3)c2)c2c(c1O)C(O)OC2=O (stereo not given)	45	27.1%	652	–
Cc1nc(Cc2cccc(Oc3ccccc3)c2)c(C(=O)O)c(C(=O)O)c1O	41.8	inactive	474	–
COc1ccc(CCc2nc(C)c(O)c(C(C)=O)c2C(=O)O)cc1	52	inactive	–	42.2%
Cc1nc(NC(=O)c2cccc(Oc3ccccc3)c2)c(C(=O)O)c(C(=O)O)c1O	–	inactive	928	–
Cc1nc(CCc2cccc(Oc3ccccc3)c2)c(C(=O)O)c(C(=O)O)c1O	38.3	inactive	587	–
CC(=O)c1c(O)c(C)nc(CCc2ccccc2)c1C(=O)O	47.9	inactive	–	37.3%
Cc1nc(Cc2cccc3ccccc23)c2c(c1O)C(O)OC2=O (stereo not given)	–	14.8%	856	–
Cc1nc(Cc2ccccc2Oc2ccccc2)c(C(=O)O)c(C(=O)O)c1O	49.6	inactive	2930	–
